# Reference: ChEMBL document CHEMBL2424553, “Synthesis, molecular docking and kinetic properties of β-hydroxy-β-phenylpropionyl-hydroxamic acids as Helicobacter pylori urease inhibitors” (Eur J Med Chem, 2013)
# What was measured:
# [1] = molecular target: T1, Urease subunit alpha/Urease subunit beta (Helicobacter pylori (strain ATCC 700392 / 26695) (Campylobacterpylori), UniProt P69996); assay: Inhibition of urease extracted from Helicobacter pylori ATCC 43504 assessed as ammonia production preincubated for 1.5 hrs by indophenol-based method
# T1 sequence (P69996 whole entry): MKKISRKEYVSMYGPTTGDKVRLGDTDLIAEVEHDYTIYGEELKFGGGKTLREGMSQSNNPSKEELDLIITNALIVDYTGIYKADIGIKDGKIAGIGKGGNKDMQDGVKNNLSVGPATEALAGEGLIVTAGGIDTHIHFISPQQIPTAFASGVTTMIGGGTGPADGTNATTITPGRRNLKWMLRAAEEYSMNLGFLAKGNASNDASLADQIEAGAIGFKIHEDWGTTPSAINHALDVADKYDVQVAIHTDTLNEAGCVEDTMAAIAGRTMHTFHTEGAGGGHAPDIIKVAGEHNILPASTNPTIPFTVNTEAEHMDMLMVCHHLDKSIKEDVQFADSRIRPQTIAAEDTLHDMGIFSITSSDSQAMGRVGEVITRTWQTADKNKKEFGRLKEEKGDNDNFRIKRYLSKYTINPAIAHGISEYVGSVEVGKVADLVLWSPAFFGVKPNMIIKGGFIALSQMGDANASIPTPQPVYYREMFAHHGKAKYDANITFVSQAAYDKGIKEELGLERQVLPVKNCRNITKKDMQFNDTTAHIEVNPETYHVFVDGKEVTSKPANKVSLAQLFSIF
# T1 sequence (P14916 whole entry, further chain): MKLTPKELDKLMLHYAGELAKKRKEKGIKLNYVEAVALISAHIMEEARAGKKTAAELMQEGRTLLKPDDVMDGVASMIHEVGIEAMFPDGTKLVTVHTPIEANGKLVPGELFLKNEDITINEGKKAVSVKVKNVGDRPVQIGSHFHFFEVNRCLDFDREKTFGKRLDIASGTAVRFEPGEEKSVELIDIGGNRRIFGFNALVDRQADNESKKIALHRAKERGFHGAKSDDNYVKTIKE
# Outline: (§1)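 H. pylori ATCC 43504 grown 24 h at 37 °C in Brucella broth with 10% heat-inactivated horse serum under microaerobic gas (5% O2, 10% CO2, 85% N2). Cells pelleted (5000 g, 4 °C) and washed twice in PBS pH 7.4 to prepare urease. Enzyme pre-incubated with test compound 1.5 h at room temperature. Ammonia measured by the indophenol method. Run in triplicate.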
# [2] = molecular target: T2, Urease subunit alpha/Urease subunit beta (Helicobacter pylori (strain ATCC 700392 / 26695) (Campylobacterpylori)) (UniProt P69996+P14916); assay: Ratio of IC50 for urease in Helicobacter pylori ATCC 43504 intact cell to IC50 for urease extracted from Helicobacter pylori ATCC 43504
# T2 sequence (P14916 whole entry, looked up): as the sequence (P14916 whole entry, further chain) above
# T2 sequence (P69996 whole entry, looked up): as the sequence (P69996 whole entry) above
# [3] = molecular target: T1, Urease subunit alpha/Urease subunit beta; assay: Inhibition of urease in Helicobacter pylori ATCC 43504 intact cell assessed as ammonia production preincubated for 1.5 hrs by indophenol-based method
# Outline: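 H. pylori grown 24 h at 37 °C in Brucella broth with 10% heat-inactivated horse serum, microaerobic (5% O₂, 10% CO₂, 85% N₂); cells pelleted (5000 g, 4 °C), PBS-washed (pH 7.4), suspended at 4.0 × 10⁷ CFU/mL. Suspension with test compound preincubated 1.5 h at room temperature; ammonia measured by Weatherburn indophenol method.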
# [4] = molecular target: T2, Urease subunit alpha/Urease subunit beta (Helicobacter pylori (strain ATCC 700392 / 26695) (Campylobacterpylori)); assay: Potency index, ratio of AHA IC50 to compound IC50 for Helicobacter pylori ATCC 43504 urease
# [5] = molecular target: T1, Urease subunit alpha/Urease subunit beta; assay: Mixed-type competitive inhibition of Helicobacter pylori ATCC 43504 urease using urea as substrate by Lineweaver-burk plot analysis
# [6] = molecular target: T1, Urease subunit alpha/Urease subunit beta; assay: Inhibition of Helicobacter pylori urease; outline: as §1
Compound,IC50 [1] [µM],Ratio IC50 [2],IC50 [3] [µM],further results
CN(C)c1ccc(C(=O)NO)cc1,77.9,,,
O=C(CC(O)c1ccccc1)NO (racemic),15.6,,,
COc1ccccc1C(O)CC(=O)NO (racemic),38.5,,,
O=C(CC(O)c1ccccc1Cl)NO (racemic),1.19,3,9.21,
O=C(CC(O)c1ccccc1F)NO (racemic),5.6,,,
O=C(CC(O)c1cccc(O)c1)NO (racemic),131,,,
COc1cccc(C(O)CC(=O)NO)c1 (racemic),23.2,,,
O=C(CC(O)c1cccc(Cl)c1)NO (racemic),0.083,,0.36,Ratio IC50 [4]: 330; Ki [5]: 0.014 µM
O=C(CC(O)c1cccc(F)c1)NO (racemic),3.99,3,13.3,
O=C(CC(O)c1cccc(C(F)(F)F)c1)NO (racemic),1.22,3,6.81,
COc1ccc(C(O)CC(=O)NO)cc1 (racemic),75.1,,,
O=C(CC(O)c1ccc(OCc2ccccc2)cc1)NO (racemic),61.5,,,
O=C(CC(O)c1ccc(Cl)cc1)NO (racemic),3.39,,,
O=C(CC(O)c1ccc(F)cc1)NO (racemic),8.01,,,
O=C(CC(O)c1ccc(C(F)(F)F)cc1)NO (racemic),7.89,,,
CN(C)c1ccc(C(O)CC(=O)NO)cc1 (racemic),7.13,,,
O=C(CC(O)c1cccc(Cl)c1Cl)NO (racemic),0.23,4,0.91,Ki [5]: 0.045 µM
O=C(CC(O)c1ccc(Cl)c(Cl)c1)NO (racemic),0.37,3,1.42,
O=C(CC(O)c1cc(Cl)ccc1O)NO (racemic),1.28,8.8,11.3,
COc1ccc(F)cc1C(O)CC(=O)NO (racemic),11,,,
O=C(CC(O)c1cc(Cl)cc(Cl)c1O)NO (racemic),1.04,3,8.9,
CC(=O)NO [ACETOHYDROXAMIC ACID],27.6,,110,
O=c1c(O)c(-c2ccc(O)c(O)c2)oc2cc(O)cc(O)c12 [QUERCETIN],,,,IC50 [6]: 11.2 µM
